The text below walks through data of ChEMBL document CHEMBL1777695, “Design and synthesis of pironetin analogues with simplified structure and study of their interactions with microtubules” (Eur J Med Chem, 2011).

Test [1] deals with A2780. The test can be described thus: Resistance index, ratio of IC50 for human compound-resistant A2780AD cells to IC50 for human compound-sensitive A2780 cells.
The subject of test [2] is A549. The test can be described thus: Induction of microtubule cytoskeleton depolymerization in human A549 cells at 200 uM after 4 hrs by immunofluorescence assay. In kind it is cell-based.
Test [3] concerns A549. The test can be described thus: Induction of abberant mitosis in human A549 cells assessed as metaphase mitotic cells with type III mitotic spindles at 200 uM after 4 hrs relative to control. It is filed as functional, cell-based. Summed up: (§1)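 A549 cells grown overnight on coverslips, then treated 4 h with ligand (50 nM or 200 µM) or DMSO vehicle. Cells permeabilized with Triton X-100 and fixed in 3.7% formaldehyde. Microtubules stained with DM1A anti-α-tubulin antibody and DNA with Hoechst 33342. Spindle and microtubule morphology examined by epifluorescence microscopy.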

In test [4] the test system is A549. The test can be described thus: Induction of abberant mitosis in human A549 cells assessed as metaphase mitotic cells with DNA forming a ring surrounding mono-aster of microtubule at 200 uM after 4 hrs relative to control. It is filed as functional, cell-based. Summed up:
as §1

In test [5] the test system is A549. The test can be described thus: Cell cycle arrest in human A549 cells assessed as minimum concentration required to induce accumulation at G2/M phase after 20 hrs by propidium iodide staining-based flow cytometry. In kind it is functional. The method, boiled down: (§2)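 A549 cells (RPMI 1640, 10% FCS, glutamine, antibiotics) exposed 20 h to ligand or vehicle. Cells fixed, RNase-treated and stained with propidium iodide. DNA content read by flow cytometry. The lowest concentration giving maximal G2/M arrest is reported.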

Test [6] has as its system A2780. The test can be described thus: Cytotoxicity against compound-sensitive human A2780 cells after 24 hrs by MTT assay. It is filed as functional, cell-based. The conditions noted are these: A2780, 24 h. Summed up:
(§3)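 MTT proliferation assay in ovarian carcinoma A2780 and P-glycoprotein-overexpressing A2780AD cells, grown in RPMI 1640 with 10% FCS, glutamine, antibiotics and 0.25 units/mL bovine insulin. IC50 (50% inhibition of proliferation) is the mean ± standard error of two independent experiments in duplicate. Relative resistance is IC50 in A2780AD divided by IC50 in A2780.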
A general note: Formazan colour is commonly taken as a measure of viable cells.

Test [7] in a line: Displacement of pironetin from tubulin in cell-free system assessed as bound pironetin concentration at 200 uM after 15 mins by HPLC method. Summed up: (§4)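 Tubulin (25 µM in GAB: 3.4 M glycerol, 10 mM sodium phosphate, 1 mM EGTA, 1 mM GTP, pH 6.5) preincubated 15 min at 37 °C with 200 µM analogue or DMSO. 30 µM pironetin then added for a further 15 min. Docetaxel (10 µM) added as internal standard. Unreacted pironetin extracted three times with CH2Cl2 and quantified by reverse-phase HPLC, UV at 230 nm. Mean of three measurements ± SE.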

Test [8] is described as follows: Displacement of pironetin from tubulin in cell-free system assessed as unbound pironetin concentration at 200 uM after 15 mins by HPLC method. Summed up:
as §4

Test [9] in a line: Inhibition of tubulin assembly assessed as concentration of tubulin required to produce assembly at 100 uM after 30 mins. Summed up: (§5)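 Purified tubulin (20 µM) incubated 30 min at 37 °C in GAB (3.4 M glycerol, 10 mM sodium phosphate, 1 mM EGTA, 1 mM GTP, pH 6.5) with 25 µM pironetin or docetaxel, 100 µM analogue, or DMSO vehicle. Critical concentration for assembly determined. Mean of five measurements ± SE.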

Test [10] in a line: Cytotoxicity against compound-resistant human A2780AD cells after 24 hrs by MTT assay. It is filed as functional, cell-based. The conditions noted are these: A2780 ADR. Summed up:
as §3

In test [11] the test system is A549. The test can be described thus: Induction of apoptosis in human A549 cells after 20 hrs. It is filed as functional, cell-based.
The test system of test [12] is A549. The test can be described thus: Cell cycle arrest in human A549 cells assessed accumulation at G2/M phase at 50 nM after 20 hrs by propidium iodide staining-based flow cytometry. It is filed as functional. The method, boiled down: as §2
In general terms: Flow cytometry measures light scatter and fluorescence of single cells or particles in a stream.

Test [13] concerns A549. The test can be described thus: Induction of microtubule cytoskeleton depolymerization in human A549 cells at 50 nM after 4 hrs by immunofluorescence assay. It is filed as cell-based. The method, boiled down:
as §1

Test [14] in a line: Binding affinity to tubulin after 15 min. Summed up:
as §4

Test [15] relates to A549. The test can be described thus: Induction of abberant mitosis in human A549 cells assessed as metaphase mitotic cells with type III mitotic spindles at 50 nM after 4 hrs relative to control. It is filed as functional, cell-based. Summed up:
as §1

A short description of test [16]: Inhibition of tubulin assembly assessed as concentration of tubulin required to produce assembly at 25 uM after 30 mins. Summed up: as §5
In test [17] the test system is A549. The test can be described thus: Induction of abberant mitosis in human A549 cells assessed as metaphase mitotic cells with DNA forming a ring surrounding mono-aster of microtubule at 50 nM after 4 hrs relative to control. It is filed as functional, cell-based. The method, boiled down:
as §1

Each structure is given as a SMILES string. Calls of active or inactive are those of the source. The calls are words filed in the database; no cut-off is given here.

In the case of `CCCCC[C@H](CCC[C@@H]1CC=CC(=O)O1)OC`, in the test with A2780 [1], the “Ratio IC50” value stood at 1.42. Also, the result in the test on A549 [2], in the test on A549 [3] and in the test on A549 [4] was Active. Also, the Activity with A549 [5] was 50 µM; in test [7], 10 µM; in test [8], 15 µM; in test [9], 3.79 µM. Moreover, the figures for the IC50 (with A2780 [6]; in test [10]) were 14.4 µM and 20.5 µM, respectively.

As for `CC(=O)O[C@H]1C(=O)[C@@]2(C)[C@H]([C@H](OC(=O)c3ccccc3)[C@]3(O)C[C@H](OC(=O)[C@H](O)[C@@H](NC(=O)c4ccccc4)c4ccccc4)C(C)=C1C3(C)C)[C@]1(OC(C)=O)CO[C@@H]1C[C@@H]2O` [PACLITAXEL], the “Ratio IC50” value with A2780 [1] amounted to 1157. The IC50 (commonly the concentration that inhibits the measured activity by half) in the test with A2780 [6] came to 0.00082 µM; in test [10], 0.949 µM.

On to `CCCCC[C@H](C[C@H](O)C[C@@H]1CC=CC(=O)O1)OC`, for which, in the test on A2780 [1], the “Ratio IC50” value is listed as 1.3. The outcome in the test with A549 [11] was inactive. Moreover, the Activity was 100 µM with A549 [5], 4 µM in test [7] and 10 µM in test [8]. Further, the results for the IC50 (with A2780 [6]; in [10]) were 22.9 µM and 30 µM, respectively.

Consider `C/C=C/C[C@H](C)[C@@H](OC)[C@@H](C)[C@H](O)C[C@H]1OC(=O)C=C[C@H]1CC` [PIRONETIN], for which the “Ratio IC50” value with A2780 [1] stood at 1. Moreover, the result with A549 [12], in the test on A549 [13], in the test with A549 [15] and in the test on A549 [17] was Active. Further, in the test with A549 [11], the outcome was inactive. The Activity is 23.4 µM in test [14] and greater than 15 µM in test [16]. For the same compound, the figures for the half-maximal inhibitory concentration (IC50) (in the test with A2780 [6]; in test [10]) were 0.0029 µM and 0.003 µM, respectively.

In the case of `CCCCC[C@H](C[C@@H](O)C[C@H]1CC=CC(=O)O1)OC`, the “Ratio IC50” value with A2780 [1] came to 0.62. Further, the result in the test with A549 [11] was inactive. Moreover, the Activity in the test on A549 [5] amounted to 100 µM; in test [9], 3.44 µM. The IC50 in the test on A2780 [6] amounted to 28.9 µM; in test [10], 18.1 µM.

Take `CCCCC[C@@H](CCC[C@H]1CC=CC(=O)O1)OC`: in the test with A2780 [1], the “Ratio IC50” value was 0.45. The result with A549 [2], in the test with A549 [3] and in the test with A549 [4] was Active. The outcome in the test on A549 [11] was inactive. The Activity with A549 [5] came out at 50 µM; in test [9], 3.73 µM. Further, the concentration for half-maximal inhibition (IC50) in the test on A2780 [6] amounted to 20.6 µM; in [10] it was 9 µM.

As for `CCCCC[C@@H](C[C@H](O)C[C@@H]1CC=CC(=O)O1)OC`, the “Ratio IC50” value in the test on A2780 [1] came to 0.74. Also, the result in the test on A549 [11] was inactive. In addition, the Activity turned out to be 100 µM in the test with A549 [5], 4 µM in test [7] and 10 µM in test [8]. Moreover, the IC50 in the test on A2780 [6] turned out to be 35.4 µM; in test [10], 26.3 µM.

For the compound `CCCCC[C@H](CCC[C@H]1CC=CC(=O)O1)OC`, the “Ratio IC50” value in the test with A2780 [1] was 0.7. In addition, the outcome in the test on A549 [2], in the test with A549 [3] and in the test on A549 [4] was Active. The Activity came out at 50 µM with A549 [5], 10 µM in [7], 15 µM in test [8] and 3.85 µM in test [9]. Further, the IC50 in the test on A2780 [6] is 17.1 µM; in test [10], 12.2 µM.

Turning to `CC(=O)O[C@@]12CO[C@@H]1C[C@H](O)[C@@]1(C)C(=O)[C@H](O)C3=C(C)[C@@H](OC(=O)[C@H](O)[C@@H](NC(=O)OC(C)(C)C)c4ccccc4)C[C@@](O)([C@@H](OC(=O)c4ccccc4)[C@H]21)C3(C)C`, the Activity in [16] turned out to be 0.4 µM.

Regarding `CCCCC[C@@H](C[C@@H](O)C[C@@H]1CC=CC(=O)O1)OC`, the “Ratio IC50” value in the test with A2780 [1] was 0.93. The result with A549 [2], in the test on A549 [3] and in the test with A549 [4] was Active. In addition, in the test on A549 [11], the result was inactive. The Activity in the test on A549 [5] was 200 µM. The IC50 came to 49.4 µM in the test with A2780 [6] and 46.3 µM in test [10].

For the compound `CCCCC[C@H](C[C@@H](O)C[C@@H]1CC=CC(=O)O1)OC`, the “Ratio IC50” value with A2780 [1] worked out at 1.67. For the same compound, the outcome in the test with A549 [11] was inactive. In addition, in the test on A549 [5], the Activity worked out at 200 µM. Moreover, the values for the IC50 (in the test with A2780 [6]; in [10]) were 54.5 µM and 91.5 µM, respectively.

For `CCCCC[C@@H](CCC[C@@H]1CC=CC(=O)O1)OC`, in the test with A2780 [1], the “Ratio IC50” value came to 0.77. Also, the result in the test with A549 [11] was inactive. The Activity was 50 µM with A549 [5], 10 µM in test [7], 15 µM in [8] and 3.75 µM in test [9]. Moreover, the IC50 in the test with A2780 [6] is 14.9 µM; in test [10] it was 11.5 µM.

Turning to `CCCCC[C@H](C[C@H](O)C[C@H]1CC=CC(=O)O1)OC`, the “Ratio IC50” value in the test on A2780 [1] is given as 1.3. Moreover, in the test with A549 [11], the result was inactive. In addition, the Activity in the test on A549 [5] turned out to be 100 µM; in [7], 4 µM; in test [8], 10 µM; in [9], 3.39 µM. Also, the IC50 in the test with A2780 [6] is 44 µM; in [10], 57.5 µM.

In the case of `CCCCC[C@@H](C[C@H](O)C[C@H]1CC=CC(=O)O1)OC`, the “Ratio IC50” value in the test on A2780 [1] is recorded as 0.89. Moreover, the outcome in the test on A549 [11] was inactive. The Activity in the test with A549 [5] worked out at 200 µM. In addition, the IC50 in the test with A2780 [6] turned out to be 53.7 µM; in [10], 48 µM.

Regarding `CCCCC[C@@H](C[C@@H](O)C[C@H]1CC=CC(=O)O1)OC`, the “Ratio IC50” value in the test with A2780 [1] came to 0.74. Also, the result with A549 [11] was inactive. Further, in the test with A549 [5], the Activity turned out to be 200 µM. The IC50 in the test with A2780 [6] amounted to 33.7 µM; in test [10], 25.2 µM.
